According to paper PMC5115981 (Cancer chemotherapy and pharmacology, 2016):
pIC50: −log10 of the molar value.

Assays:
[1] = test system: mice; experiment: Multiple dose; type: in vivo, mouse; conditions: IV daily for 5 days at 4, 2.7, 1.3 mg/kg, female mice
Summary of the method: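 Female heterozygous Foxn1nu/Foxn1+ mice, 5 per group, fasted overnight before dosing. Test compound given IV by lateral tail vein daily for 5 days, in 10% Solutol HS15 in sterile water at 0.01 ml/g body weight; a vehicle group was included. Body weights tracked before, during and after dosing over a 14 day observation period, followed by necropsy for gross pathology.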

[2] = test system: pSTAT3 from IL-6 induction in a Cal33 cell line; conditions: read-out: IC50, inhibiting pSTAT3 from IL-6 induction; cited from earlier work

COc1ccc(C2=Nn3c(nnc3-c3cc(-c4ccc(Cl)cc4)n[nH]3)SC2C)cc1 (stereo not shown) [UPCDC-10205, 3-(3-(4-chlorophenyl)-1H-pyrazole-5-yl)-6-(4-methoxyphenyl)-7-methyl-7H-[1,2,4]triazolo[3,4-b][1,3,4]thiadiazine]
body weights vs vehicle control group, multiple dose [1]: no statistical differences | gross pathology upon necropsy, multiple dose [1]: no signs of gross pathology | signs or symptoms of toxicity, multiple dose ([1]; 14 day observation): not toxic | pIC50 [2]: 5.66
